Reference: ChEMBL document CHEMBL1128464, “Synthesis and antiproliferative and antiviral activity of 2'-deoxy-2'-fluoroarabinofuranosyl analogs of the nucleoside antibiotics toyocamycin and sangivamycin” (J Med Chem, 1995)
pIC50: −log10 of the molar value. Values joined by “and” are separate entries in the source; they are usually repeats but may differ in a detail not shown here. Equal values may be shown once.

Legend:
[1] = tested on: Human alphaherpesvirus 1; assay: Antiviral activity in Herpes simplex virus-1 assayed by ELISA in quadruplicate wells; type: functional, organism-based
[2] = tested on: L1210; assay: antiproliferative activity in L1210 Murine Leukemia in vitro expressed as concentration required to decrease growth rate to 50% of control; type: functional, cell-based; settings: Mus musculus
How it was run: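 L1210 cells in static suspension, Fischer's medium with 10% heat-inactivated horse serum; cell counts at 0, 48, 96 h over a concentration series; IC50 is the concentration lowering growth rate (treated doublings as % of control) to 50% of control.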

[3] = tested on: Human betaherpesvirus 5; assay: antiviral activity in Human cytomegalovirus by plaque assay (HCMV); type: functional, organism-based
[4] = tested on: CCRF-CEM; assay: Visual cytotoxicity scored on CEM cells at time of RT assay; settings: Homo sapiens
[5] = tested on: Human betaherpesvirus 5; assay: antiviral activity in Human cytomegalovirus by plaque assay given as yield; type: functional
[6] = tested on: L1210; assay: Antiproliferative activity in L1210 Murine Leukemia in vitro expressed as Growth rate in the presence of compound; type: functional, Mus musculus; set-up: concentration or dose not given beside the values
[7] = tested on: HFF; assay: Visual cytotoxicity scored on HFF cells at time of HCMV plaque enumeration; type: functional, cell-based; settings: Homo sapiens
How it was run: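 Stationary HFF cells, uninfected cells in HCMV plaque assay plates scored by microscopic inspection at plaque enumeration (7–10 days); IC50.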

[8] = tested on: KB; assay: cell growth inhibition was determined in KB cells in quadruplicate assays; type: functional, cell-based; settings: Homo sapiens
[9] = tested on: CCRF-CEM; assay: cytotoxicity in CEM-SS cells by [3H]Thd uptake; type: functional, cell-based; settings: Homo sapiens
How it was run: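 [3H]dThd incorporation into acid-precipitable DNA of CEM-SS cells; IC50 from regression of % inhibition on log concentration; triplicate assays.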

[10] = tested on: Human alphaherpesvirus 3; assay: antiviral activity as 50% inhibitory concentration against VZV; type: functional, organism-based
How it was run: (§1)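 Plaque reduction in HFF monolayers; HSV-1 E-377, HSV-2 MS or VZV Ellen, 20–50 PFU, 1 h adsorption at 37 °C; serial 5-fold drug dilutions in agarose overlay (extra overlay days 3 and 6 for VZV); neutral red staining at 3 days (HSV) or 10 days (VZV); plaques counted; duplicate assays.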

[11] = tested on: CCRF-CEM; assay: cytotoxicity in CEM-SS cells by visual inspection; type: functional, cell-based; settings: Homo sapiens
[12] = tested on: HFF; assay: Cytotoxicity in human foreskin fibroblast (HFF) stationary cells as neutral red uptake; type: functional, cell-based
[13] = tested on: HFF; assay: Cytotoxicity in human foreskin fibroblast (HFF) stationary by MTT assay; type: functional, cell-based
How it was run: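 MTT assay on stationary HFF cells; drug in half-log10 dilutions; incubated one to three population doublings in 5% CO2; viable cells read at 570 nm; % inhibition vs control; IC50 from regression; duplicate assays.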

[14] = tested on: Human alphaherpesvirus 2; assay: Antiviral activity as 50% inhibitory concentration against HSV-2; type: functional, organism-based; how it was run: as §1
[15] = tested on: Human alphaherpesvirus 1; assay: Antiviral activity as 50% inhibitory concentration against HSV-1; type: functional, organism-based; how it was run: as §1

Row | SMILES | pIC50 [1] | pIC50 [2] | pIC50 [3] | pIC50 [4] | IC90 [5] [nM] | Growth rate [6] [%] | pIC50 [7] | pIC50 [8] | pIC50 [9] | pIC50 [10] | pIC50 [11] | pIC50 [12] | pIC50 ([13]; Homo sapiens, HFF) | pIC50 ([13]; hff) | pIC50 [14] | pIC50 [15]
1 | N#Cc1c(Br)n([C@H]2O[C@H](CO)[C@@H](O)[C@@H]2F)c2ncnc(N)c12 | < 4.00 | 4.05 | 5.49 | < 4.00 | > 100000 | 45 | 4.26 | < 3.82 |  |  |  |  |  |  |  | 
2 | N#Cc1c(Br)n([C@@H]2O[C@H](CO)[C@@H](O)[C@@H]2F)c2ncnc(N)c12 | < 4.00 | 4.18 | 4.92 | 4.48 | 7000 | 21 | 4.68 | 3.84 |  |  |  |  |  |  |  | 
3 | N#Cc1cn([C@H]2O[C@H](CO)[C@@H](O)[C@@H]2F)c2ncnc(N)c12 | 4.34 |  | 4.80 | < 4.00 | 100000 | 98 | 4.00 | < 4.00 |  |  |  |  |  |  |  | 
4 | NC(=O)c1cn([C@@H]2O[C@H](CO)[C@@H](O)[C@@H]2F)c2ncnc(N)c12 | 6.33 | 5.49 | 7.60 | 6.40 | 75 | 9 | 5.26 | 5.72 | 6.71 | 8.52 | 6.40 | 5.17 | 6.89 | 6.80 | 7.52 | 7.52 and 8.43
5 | NC(=S)c1cn([C@@H]2O[C@H](CO)[C@@H](O)[C@@H]2F)c2ncnc(N)c12 | 5.06 | 5.30 | 6.66 | 5.70 | 1500 | 5 | 5.51 | 5.52 |  |  |  |  |  |  |  | 
6 | N#Cc1cn([C@@H]2O[C@H](CO)[C@@H](O)[C@@H]2F)c2ncnc(N)c12 | 5.19 | 4.41 | 6.00 | 4.48 | 1100 | 11 | 5.17 | 5.06 |  |  |  |  |  |  |  | 
7 | Nc1nc2c(ncn2COC(CO)CO)c(=O)[nH]1 [GANCICLOVIR] |  |  |  |  | 1600 |  | < 4.00 | < 4.00 |  |  |  |  |  |  |  | 
8 | Cc1cn([C@H]2C[C@H](N=[N+]=[N-])[C@@H](CO)O2)c(=O)[nH]c1=O [ZIDOVUDINE] |  |  |  |  |  |  | < 4.00 |  |  |  |  |  |  |  |  | 
